Compounds with a hit are over-represented: about 1.3% of the library has one in this group of screens.
LYPLA1 inh – LYPLA1 (human) inhibition in PME1 counter-screen. O75608. recombinant LYPLA1, FP-Rh probe fluorescence polarization. inhibition, % at 5.9 µM. 320,000 tested, 0.16% active. AID 2174;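 active = inhibition above the mean of all tested compounds plus 3 SD, set per campaign, cut at about 14% in these data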;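 note: inhibitors block serine hydrolase probe labeling of LYPLA1 so polarization falls; 0% = enzyme with DMSO and 100% = wells lacking LYPLA1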
Target sequence (O75608 whole entry, looked up): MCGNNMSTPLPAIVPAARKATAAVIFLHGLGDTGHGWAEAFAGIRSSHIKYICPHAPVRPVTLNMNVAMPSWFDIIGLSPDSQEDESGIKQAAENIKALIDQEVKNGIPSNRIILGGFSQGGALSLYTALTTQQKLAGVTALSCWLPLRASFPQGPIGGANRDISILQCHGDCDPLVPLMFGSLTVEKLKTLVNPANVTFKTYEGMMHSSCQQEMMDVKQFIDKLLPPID
PAD4 FP inh – PAD4 (human) enzyme inhibition; Q9UM07; recombinant PAD4, RCA probe fluorescence polarization; inhibition, % at 6.36 µM; 330,000 tested, 0.41% active; AID 485272;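 active = percent inhibition above a cutoff equal to the mean of all tested compounds plus 3 SD, cut at about 15% in these data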;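 note: 0% = PAD4 with RCA probe and DMSO and 100% = probe without PAD4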
PME-1 primary – blocks human protein phosphatase methylesterase 1 | Q9Y570 | recombinant PME-1, FP-Rh probe fluorescence polarization | inhibition, % at 5.9 µM | 320,000 tested, 0.53% active | AID 2130;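 active = inhibition above the campaign mean of all compounds plus 3 SD, cut at about 26% in these data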;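 note: competitive labeling of PME-1 active site by serine hydrolase directed probe; 0% = PME-1 with DMSO and 100% = wells lacking PME-1 enzyme; inhibitors block probe labeling so polarization falls and inhibition rises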
Target sequence (Q9Y570 whole entry, looked up): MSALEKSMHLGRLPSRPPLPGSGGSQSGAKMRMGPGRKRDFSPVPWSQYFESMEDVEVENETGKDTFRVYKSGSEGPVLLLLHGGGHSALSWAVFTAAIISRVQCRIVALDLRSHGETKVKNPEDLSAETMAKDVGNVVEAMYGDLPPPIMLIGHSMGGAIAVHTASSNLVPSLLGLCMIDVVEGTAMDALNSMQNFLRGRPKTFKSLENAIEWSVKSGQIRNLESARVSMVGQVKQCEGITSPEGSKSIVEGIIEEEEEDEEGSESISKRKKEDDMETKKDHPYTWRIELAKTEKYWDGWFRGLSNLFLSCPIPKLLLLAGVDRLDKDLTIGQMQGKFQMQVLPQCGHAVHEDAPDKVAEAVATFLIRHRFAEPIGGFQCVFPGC
RBBP9 inhibitor – human RBBP9 hydrolase inhibition; O75884; recombinant RBBP9, FP-Rh probe fluorescence polarization; inhibition, % at 7.94 µM; 220,000 tested, 0.2% active;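 active = inhibition above the campaign mean of all tested compounds plus 3 SD, cut at about 14% in these data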;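 note: plate controls were DMSO wells with RBBP9 for no effect and wells lacking RBBP9 protein for full effect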
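Assay system: recombinant human RBBP9; Reagent: Serine-hydrolase probe FP-Rh, 375 nM pre-mixing; Doses: 7.94 µM single dose, 0.794% DMSO; Incubation: 30 min then 45 min, 25 °C; Detection: fluorescence polarization (mP), excitation 525 nm, emission 598 nm; Evaluation: percent inhibition from mP, scaled between DMSO and no-protein wells.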
LYPLA2 counter – blocks human lysophospholipase 2, a PME1 counter-screen. O95372. recombinant LYPLA2, FP-Rh probe fluorescence polarization. inhibition, % at 5.9 µM. 320,000 tested, 0.38% active. AID 2177;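 active = inhibition above the screen-wide mean plus 3 SD, limit set per campaign, cut at about 26% in these data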;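 note: 0% = LYPLA2 with DMSO and 100% = wells lacking LYPLA2 enzyme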
Fam108B inh – blocks mouse Fam108B hydrolase in RBBP9 counter-screen | recombinant Fam108B, FP-Rh probe fluorescence polarization | 300,000 tested, 0.33% active | AID 1947 | inhibition, % at 9.51 µM;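 active = inhibition above the screen mean inhibition plus 3 SD, computed separately per campaign, cut at about 18% in these data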;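 note: inhibitors lower polarization as less probe binds the enzyme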
Fam108b inh conf – confirmation of mouse Fam108b serine hydrolase inhibitors; shares compounds with Fam108B inh; recombinant Fam108b, FP-Rh probe fluorescence polarization; inhibition, % at 9.51 µM; 930 tested, 44% active;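 active = inhibition above a limit from the primary screen, the mean over all compounds plus 3 SD, cut at about 19% in these data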;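 note: 0% = median of active Fam108b wells and 100% = catalytically dead S170A mutant; inhibitors free the probe so polarization falls as inhibition rises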
Fam108b ABPP HTS – mouse ABHD17B inhibition; shares compounds with Fam108B inh; recombinant Fam108b, gel-based ABPP, fluorophosphonate probe; inhibition, % at 20 µM; 260 tested, 44% active; in the data active = inhibition above about 40%
LYPLA1 conf – counter-screen for PME1 inhibitors: confirmation of human LYPLA1 inhibitors. recombinant LYPLA1, FP-Rh probe fluorescence polarization. shares compounds with LYPLA1 inh. inhibition, % at 5.9 µM. 480 tested, 69% active;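 active = mean inhibition across replicates above the hit cutoff set in the primary screen, cut at about 15% in these data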;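 note: loss of FP-Rh probe labeling of LYPLA1 seen as lower polarization; 0% = LYPLA1 with DMSO and 100% = wells lacking LYPLA1 enzyme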
LYPLA2 conf – counter-screen for PME1 inhibitors: confirmation of human LYPLA2 inhibitors; shares compounds with LYPLA2 counter; recombinant LYPLA2, FP-Rh probe fluorescence polarization; inhibition, % at 5.9 µM; 1,100 tested, 72% active;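 active = mean inhibition across replicates above the hit cutoff set in the primary screen, cut at about 26% in these data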;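 note: blocked labeling of the enzyme by serine hydrolase FP-Rh probe lowers polarization; 0% = enzyme with DMSO and 100% = wells lacking LYPLA2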
PAD4 FP conf – confirmation of human PAD4 inhibitors; shares compounds with PAD4 FP inh; recombinant PAD4, RCA probe fluorescence polarization; inhibition, % at 6.36 µM; 1,200 tested, 28% active; AID 488796;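 active = mean inhibition across replicates above the hit cutoff set by the earlier primary screen, cut at about 15% in these data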;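 note: inhibitors block active-site labeling by the probe so polarization falls; 0% = PAD4 with probe and DMSO and 100% = probe without PAD4 enzyme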
Numbers without * were called inactive; x = no result given.

SMILES | LYPLA1 inh | PAD4 FP inh | PME-1 primary | RBBP9 inhibitor | LYPLA2 counter | Fam108B inh | LYPLA1 conf | others
CCC(CNc1cc(OC)cc2cccnc12)NC1CCCCC1 (configuration not stated) | 23* | 90* | 38* | 8 | 30* | 30* | 13 | Fam108b inh conf=3;LYPLA2 conf=43*;PAD4 FP conf=14
COC(=O)c1ccccc1NC1=C/C(=N\S(=O)(=O)c2cccs2)c2ccccc2C1=O | -3 | 38* | 18 | 7 | 9 | 20* | x | Fam108b inh conf=9;PAD4 FP conf=35*
Cc1ccc(C2=C(c3ccc([N+](=O)[O-])cc3)C(=O)OC2)cc1C | 1 | -3 | 25 | -9 | -3 | -4 | x
Oc1ccccc1-c1nc2c3ccccc3c3ccccc3c2[nH]1 | 6 | 2 | 38* | 11 | 36* | 44* | x | Fam108b inh conf=53*;Fam108b ABPP HTS=90*;LYPLA2 conf=14
Cc1cc(NC(=O)CCC(=O)N(c2cccnc2)C(C(=O)NC2CCCC2)c2ccccc2F)no1 (configuration not stated) | 1 | 1 | -2 | -2 | 3 | -2 | x
O=C1/C(=C/C=C/c2ccco2)SC(=S)N1NS(=O)(=O)c1ccccc1 | -10 | 65* | -36 | 6 | -11 | 53* | x | Fam108b inh conf=14;PAD4 FP conf=3
CC1=NN(c2ccc(Cl)cc2)C(=O)C1C(c1cccc(O)c1)c1c(C)[nH]n(-c2ccc(Cl)cc2)c1=O (configuration not stated) | -4 | 73* | 17 | -1 | 18 | 31* | x | Fam108b inh conf=17;PAD4 FP conf=-4
CCOC(=O)N1CCN(c2ncnc3nc[nH]c23)CC1 | 2 | 5 | -5 | -2 | -1 | 0 | x
Cn1nc(-c2ccccn2)nc2c(=O)n(C)c(=O)nc1-2 | 92* | 74* | 36* | -4 | 90* | 62* | 89* | Fam108b inh conf=86*;Fam108b ABPP HTS=0;LYPLA2 conf=92*;PAD4 FP conf=67*
CC1CCCC(NC(=O)CN2C(=O)c3cccnc3Oc3ccc(Cl)cc32)C1C (configuration not stated) | -1 | -6 | -1 | x | 2 | -1 | x
Nc1cc2nsnc2cc1Br | 76* | 78* | 47* | -4 | 87* | 71* | 73* | Fam108b inh conf=62*;Fam108b ABPP HTS=50*;PAD4 FP conf=53*
COc1ccc(N2CCN(C(=O)C3CCC(Cn4c(=S)[nH]c5ccccc5c4=O)CC3)CC2)cc1 (configuration not stated) | 40* | -2 | -4 | -7 | 83* | -1 | 43* | LYPLA2 conf=84*
COC/C=C/C1=CC2=CC(=O)C(C)(OC(=O)c3cccs3)C(=O)C2=CO1 (configuration not stated) | -3 | 6 | -2 | x | -6 | 3 | x
COc1ccc(-c2nn3c(-c4ccccc4)nnc3s2)cc1 | -1 | 3 | -8 | -4 | 2 | -4 | x
CN(C)C(=O)c1ccc(Nc2ncnc3sc4c(c23)CCCCC4)cc1 | -2 | -5 | 6 | x | 2 | 6 | x
O=C(CSc1ccc(-c2ccco2)nn1)NCc1ccccc1Cl | 6 | 12 | 17 | -6 | 11 | 22* | x | Fam108b inh conf=6
COc1ccc(N2CCN(C(=O)C3CCCN(S(=O)(=O)c4ccc(F)cc4)C3)CC2)cc1 (configuration not stated) | 3 | -6 | 1 | x | 2 | 2 | x
COc1cccc(N=C2NC(=O)/C(=C/c3cc([N+](=O)[O-])ccc3O)S2)c1 | 17* | -5 | -7 | x | -1 | 19* | 41* | Fam108b inh conf=15
CC1(C)C(=O)OC(c2ccc([N+](=O)[O-])cc2)C(C)(C)C1=O (configuration not stated) | -5 | 2 | -7 | x | -2 | -2 | x
O=C1C(SCCO)=C(SCCO)C(=O)c2ccccc21 | 3 | 68* | 31* | x | 31* | 51* | x | Fam108b inh conf=66*;Fam108b ABPP HTS=90*;LYPLA2 conf=55*;PAD4 FP conf=39*
CC(C)CCN(C(=O)CNC(=O)c1ccco1)C(C(=O)NC1CCCCC1)c1cccnc1 (configuration not stated) | 2 | 0 | 9 | x | 4 | 2 | x
Cc1ccc(NC(=O)c2c(F)cccc2Cl)cc1S(=O)(=O)N1CCOCC1 | -2 | 1 | 10 | x | -1 | x | x
CCOc1ccc(NC(=O)CN(C)C(=O)c2ccccc2OCc2c(C)noc2C)cc1OCC | -1 | -2 | 1 | x | -2 | -1 | x
O=C1C(Nc2ccccc2)=C/C(=N/S(=O)(=O)c2cccs2)c2ccccc21 | -4 | 63* | 32* | 4 | 1 | 36* | x | Fam108b inh conf=57*;PAD4 FP conf=58*
COC1=CC(=O)C(O)=C(CCCCCCC/C=C/CCCCCCCC2=C(O)C(=O)C=C(OC)C2=O)C1=O | 56* | 6 | 22 | x | 51* | 47* | 72* | Fam108b inh conf=52*;LYPLA2 conf=36*
SMILES | LYPLA1 inh | PAD4 FP inh | PME-1 primary | RBBP9 inhibitor | LYPLA2 counter | Fam108B inh | LYPLA1 conf | others
Oc1ccc(Nc2nc(-c3ccccc3)nc3ccccc23)cc1 | -4 | -1 | 14 | x | 7 | 16 | x
CCOC(=O)c1[nH]c2ccc(F)cc2c1NC(=O)c1cc(OC)c(OC)c(OC)c1 | -4 | 8 | -1 | -11 | 4 | 8 | x
COc1ccc(-n2nc(C(=O)NCC(=O)N3CCN(Cc4ccccc4)CC3)c3ccccc3c2=O)cc1OC | 20* | 0 | -5 | x | 38* | 5 | 45* | LYPLA2 conf=64*
Cc1nc2ccccc2n2c(O)c(CC(=O)O)cc12 | 12 | 75* | 22 | -6 | 27* | 18* | x | Fam108b inh conf=11;LYPLA2 conf=10;PAD4 FP conf=39*
COc1ccc(C2=CCC3CCCCN3C2)cc1OC (configuration not stated) | x | 5 | x | x | x | x | x
CCCCCCCCOc1ccc(C2OC34CCCCC3C(C#N)(C#N)C2(C#N)C(=N)O4)cc1 (configuration not stated) | 17* | 16* | 20 | -7 | 26* | 19* | 14* | Fam108b inh conf=-5;LYPLA2 conf=8;PAD4 FP conf=9
c1ccc2[nH]c(CN3CCN(c4ncnc5c4oc4ccccc45)CC3)nc2c1 | 17* | -5 | 9 | -7 | 4 | -2 | 18*
O=C(Nc1ccncc1)c1ccc2c(c1)C(=O)N(C1CCCCC1)C2=O | 26* | 3 | -9 | -3 | 52* | -1 | 31*
CC1CC(=O)Nc2ccccc2S1(=O)=O (configuration not stated) | 18* | 1 | 5 | 5 | 11 | -2 | 5
COc1ccc(CCNC(=O)Cn2cnc3ccccc3c2=O)cc1OC | -1 | -6 | -12 | -8 | 0 | 8 | x
CC1=CC(C)(C)N2C(=O)C3(C(C#N)=C(N)OC4=C3C(=O)CC(C)(C)C4)c3cccc1c32 (configuration not stated) | x | x | x | -3 | x | x | x
CC(C)n1c(CSCc2ccc(Cl)cc2Cl)n[nH]c1=S | -4 | -3 | -3 | -8 | -9 | -31 | x
CCN(C[C@H]1N[C@@](C)(C(=O)OC)[C@H]2C(=O)N(Cc3ccccc3)C(=O)[C@@H]12)S(=O)(=O)c1ccc(OC)cc1 | x | 2 | x | x | x | x | x
Cc1ccc(S(=O)(=O)/N=C2\C=C(Nc3cccc(C(=O)O)c3)C(=O)c3ccccc32)cc1 | 3 | 63* | 25 | x | 21 | 50* | x | Fam108b inh conf=60*;Fam108b ABPP HTS=0;PAD4 FP conf=46*
